We go through 11 compounds from ChEMBL document CHEMBL3392999 (J Med Chem, 2014).

Structures are written as SMILES. Calls of active or inactive are those of the source. No cut-off for these calls is given here.

Usually IC50 stands for the concentration needed to halve the response being measured. High values mean weaker potency, low ones greater potency.

The target in series [1] is T1, Tubulin (Homo sapiens) (UniProt P68371+Q9H4B7+P0DPH7+P68366+Q13509+Q71U36+P04350+Q3ZCM7+P07437+P68363+Q9BQE3+Q6PEY2+Q13885+Q9BVA1+Q9BUF5). The series can be described thus: Inhibition of purified tubulin (unknown origin) assessed as critical concentration of tubulin required to produce assembly at 25 uM after 30 mins by spectrophotometry. The class given is protein-complex assay. Summed up: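 Calf-brain tubulin (20 µM) was incubated 30 min at 37 °C in glycerol assembly buffer (3.4 M glycerol, 10 mM sodium phosphate, 1 mM EGTA, 1 mM GTP, pH 6.5) with ligand at varying concentrations or DMSO vehicle. The critical concentration for assembly was then calculated from the processed samples. Values are averages of replicate measurements.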

For a further series, the system named is HT-29. The series can be described thus: Cytotoxicity against human HT-29 cells after 3 days by MTT assay. The class given is functional, cell-based. Conditions: HT-29, 72 h. The method, boiled down:
(§1)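 HT-29, MCF-7 and HEK293 cells were grown in DMEM (1 g/L glucose, 2 mM glutamine, antibiotics, amphotericin, 10% FBS). Serial dilutions of compound in DMSO were added to 5 x 10^3 cells/well for 3 days at 37 °C, 5% CO2. MTT was then added for 4 h, formazan was dissolved in 0.04 N HCl/2-propanol and read at 550 nm, in triplicate. IC50 is the 50% growth inhibition. The ratios are HEK293 IC50 over HT-29 or MCF-7 IC50.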

A further series concerns MCF7. The series can be described thus: Cytotoxicity against human MCF7 cells after 3 days by MTT assay. Conditions: MCF7, 72 h. The class given is functional, cell-based. Summed up:
as §1
In general terms: Formazan colour is commonly taken as a measure of viable cells.

The next series concerns HEK293. The series can be described thus: Cytotoxicity against human HEK293 cells after 3 days by MTT assay. Particulars: HEK293, 72 h. The class given is cell-based. Summed up:
as §1

Series [2] is described as follows: Selectivity ratio of IC50 for human HEK293 cells to IC50 for human HT29 cells. Conditions: HEK293 cells versus HT29 cells, read-out: Ratio IC50. The series is classed as ADME, cell-based. The method, boiled down: as §1
Series [3] in a line: Selectivity ratio of IC50 for human HEK293 cells to IC50 for human MCF7 cells. The class given is ADME, cell-based. Particulars: HEK293 cells versus MCF7 cells, read-out: Ratio IC50. Summed up: as §1
Series [4] can be described thus: Depolymerization of microtubule cytoskeleton in human A549 cells at 1 uM after 24 hrs by hoechst 33342-based fluorescence microscopy. The series is classed as cell-based. Summed up:
(§2)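 A549 cells were cultured overnight on 12 mm round coverslips, then incubated 24 h with ligand or DMSO vehicle. Cells were permeabilized with Triton X-100 and fixed with 3.7% formaldehyde. Microtubules were stained with DM1A anti-α-tubulin monoclonal antibody and DNA with Hoechst 33342, then examined by epifluorescence microscopy with a cooled CCD camera.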

The test system of series [5] is A549. The series can be described thus: Cell cycle arrest at G2/M phase in human A549 cells at 5 to 10 uM after 20 hrs. The class given is functional. The method, boiled down: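 A549 cells (RPMI 1640, 10% FCS, glutamine, antibiotics) were exposed to ligand or DMSO vehicle for 20 h. They were then fixed, RNase-treated and stained with propidium iodide. DNA content was measured by flow cytometry, and G2/M accumulation was read at the lowest concentration giving maximal arrest.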

The test system of the next series is A2780. The series can be described thus: Cytotoxicity against human A2780 cells after 24 hrs by MTT assay. The class given is functional, cell-based. Conditions: A2780, 24 h.
Series [6] in a line: Cytotoxicity against human A2780AD cells after 24 hrs by MTT assay. The series is classed as functional, cell-based. Particulars: A2780 ADR. Summed up: (§3)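 Ovarian carcinoma A2780 and its P-glycoprotein-overexpressing MDR subline A2780AD were cultured in RPMI 1640 with 10% FCS, glutamine, antibiotics and 0.25 units/mL bovine insulin. Cytotoxicity was measured by a modified MTT assay. IC50 is 50% growth inhibition, averaged over three measurements. The resistance factor is A2780AD IC50 divided by A2780 IC50.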

Series [7] can be described thus: Resistance factor, ratio of IC50 for human A2780AD cells to IC50 for human A2780 cells. The class given is functional, A2780 ADR. The method, boiled down:
as §3

Series [8] deals with T1, Tubulin (Homo sapiens). The series can be described thus: Inhibition of purified tubulin (unknown origin) assessed as concentration of compound in dichloromethane solvent at 30 uM after 1 hr. The class given is protein-complex assay. The method, boiled down: (§4)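 In one set, mixtures stood 1 h at 37 °C and were extracted with dichloromethane. In another, microtubules were allowed to assemble and were ultracentrifuged, and the supernatant and pellet were extracted separately. Ligand in each extract was quantified against a 30 µM tubulin-free reference.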

Series [9] addresses T1, Tubulin (Homo sapiens). The series can be described thus: Inhibition of purified tubulin (unknown origin) assessed as concentration of compound in supernatant solution at 30 uM after 1 hr. The class given is protein-complex assay. Summed up:
as §4

Series [10] concerns the target T1, Tubulin (Homo sapiens). The series can be described thus: Inhibition of purified tubulin (unknown origin) assessed as concentration of compound in pellet solution at 30 uM after 1 hr. The series is classed as protein-complex assay. The method, boiled down:
as §4

Series [11] in a line: Depolymerization of microtubule cytoskeleton in human A549 cells assessed as DNA forming a ball without microtubules at 5 uM after 24 hrs by hoechst 33342-based fluorescence microscopy. The series is classed as cell-based. Summed up:
as §2

Series [12] is described as follows: Depolymerization of microtubule cytoskeleton in human A549 cells assessed as DNA forming a ball without microtubules at 10 uM after 24 hrs by hoechst 33342-based fluorescence microscopy. The class given is cell-based. The method, boiled down: as §2
Series [13] is described as follows: Depolymerization of microtubule cytoskeleton in human A549 cells assessed as aberrant mitosis at 5 uM after 24 hrs by hoechst 33342-based fluorescence microscopy. The series is classed as cell-based. Summed up: as §2
A short description of series [14]: Depolymerization of microtubule cytoskeleton in human A549 cells assessed as aberrant mitosis at 10 uM after 24 hrs by hoechst 33342-based fluorescence microscopy. The series is classed as cell-based. Summed up:
as §2

A short description of series [15]: Depolymerization of microtubule cytoskeleton in human A549 cells at 50 nM after 24 hrs by hoechst 33342-based fluorescence microscopy. The series is classed as cell-based. The method, boiled down:
(§5)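 A549 cells grown overnight on 12 mm round coverslips, then 24 h with compound or DMSO vehicle. Cells permeabilized with Triton X100 and fixed in 3.7% formaldehyde. Microtubules stained with DM1A α-tubulin monoclonal antibody, DNA with Hoechst 33342. Examined by epifluorescence microscopy with cooled CCD imaging; mitotic spindles inspected.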

Series [16] can be described thus: Depolymerization of microtubule cytoskeleton in human A549 cells assessed as DNA forming a ball without microtubules at 50 nM after 24 hrs by hoechst 33342-based fluorescence microscopy. The series is classed as cell-based. The method, boiled down:
as §5

Series [17] in a line: Depolymerization of microtubule cytoskeleton in human A549 cells assessed as aberrant mitosis at 50 nM after 24 hrs by hoechst 33342-based fluorescence microscopy. The class given is cell-based. Summed up: as §5
Series [18] concerns A549. The series can be described thus: Cell cycle arrest at G2/M phase in human A549 cells at 50 nM after 20 hrs. The series is classed as functional, cell-based. The method, boiled down:
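A549 human lung carcinoma cells in RPMI 1640 with 10% FCS, glutamine and antibiotics, exposed for 20 h to compound or DMSO vehicle. Cells were fixed, RNase-treated and stained with propidium iodide. DNA content was measured by flow cytometry to give G2/M fraction.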

Series [19] is described as follows: Depolymerization of microtubule cytoskeleton in human A549 cells at 5 uM after 24 hrs by hoechst 33342-based fluorescence microscopy. The class given is cell-based. Summed up:
as §2

`CC(=O)O[C@@]12CO[C@@H]1C[C@H](O)[C@@]1(C)C(=O)[C@H](O)C3=C(C)[C@@H](OC(=O)[C@H](O)[C@@H](NC(=O)OC(C)(C)C)c4ccccc4)C[C@@](O)([C@@H](OC(=O)c4ccccc4)[C@H]21)C3(C)C`: the Activity on Tubulin (Homo sapiens) [1] is 0.9 µM.
As for `COc1cc2c(c(OC)c1OC)-c1ccc(OC)c(=O)cc1[C@@H](NC(=O)CCCC(=O)OCCCCC[C@@H]1CC=CC(=O)O1)CC2`, the IC50 in the series with HT-29 was 21000 nM; with MCF7 it was 700 nM; in the series on HEK293 it was 6000 nM; with A2780, 500 nM; in [6], 59000 nM. Besides, the values for the selectivity ratio in [2] and in series [3] were 0.3 and 8.7, respectively. For the same compound, the result in [4], in [11], in series [12], in series [13] and in [14] was Active. For the same compound, the Activity in the series on A549 [5] is over 80%; at Tubulin (Homo sapiens) [1], 6.6 µM; at Tubulin (Homo sapiens) [8], 21.7 µM; on Tubulin (Homo sapiens) [9], 18.1 µM; on Tubulin (Homo sapiens) [10] it was 5.7 µM. The “Ratio IC50” value in [7] is reported as 118.
Turning to `COc1cc2c(c(OC)c1OC)-c1ccc(OC)c(=O)cc1[C@@H](NC(=O)CCCCCCC(=O)OCCCCC[C@@H]1CC=CC(=O)O1)CC2`, the IC50 in the series with HT-29 is 20000 nM; in the series on MCF7 it was 290 nM; in the series on HEK293, 33000 nM. For the same compound, the selectivity ratio is 1.6 in series [2] and over 100 in [3].
For `COc1cc2c(c(OC)c1OC)-c1ccc(OC)c(=O)cc1[C@@H](NC(=O)CCCCCCC(=O)OCCCCC[C@H]1CC=CC(=O)O1)CC2` the same measures were 40000 nM, 12000 nM, 700 nM, under 0.1 and under 0.1.
The corresponding values for `COc1cc2c(c(OC)c1OC)-c1ccc(OC)c(=O)cc1[C@@H](NC(=O)CCCC(=O)OCCCCC[C@H]1CC=CC(=O)O1)CC2` are 65000 nM, 19000 nM, 400 nM, under 0.1 and under 0.1.
As for `C/C=C/C[C@H](C)[C@@H](OC)[C@@H](C)[C@H](O)C[C@H]1OC(=O)C=C[C@H]1CC` [PIRONETIN], the selectivity ratio in series [2] was 2.6; in series [3], 2.8. In addition, at Tubulin (Homo sapiens) [1], the Activity is over 15 µM. Moreover, the results for the IC50 (in the series with A2780; in series [6]) were 8 nM and 25 nM, respectively. Further, the “Ratio IC50” value in series [7] was determined as 3.
As for `COc1cc2c(c(OC)c1OC)-c1ccc(OC)c(=O)cc1[C@@H](NC(=O)CCCCCCCCCCCCCCC(=O)OCCCCC[C@H]1CC=CC(=O)O1)CC2`, the IC50 turned out to be 30000 nM in the series with HT-29, 500 nM in the series on MCF7 and 500 nM with HEK293. The selectivity ratio was under 0.1 in series [2] and 1 in [3].
Take `COc1cc2c(c(OC)c1OC)-c1ccc(OC)c(=O)cc1[C@@H](NC(=O)CCCCCCCCCCCCCCC(=O)OCCCCC[C@@H]1CC=CC(=O)O1)CC2`: the half-inhibitory concentration (IC50) was 8000 nM in the series on HT-29, 600 nM in the series on MCF7 and 440 nM in the series on HEK293. Also, the selectivity ratio in series [2] was under 0.1; in [3], 0.7.
As for `COc1cc2c(c(OC)c1OC)-c1ccc(OC)c(=O)cc1[C@@H](NC(=O)CCCCCCCCCCC(=O)OCCCCC[C@H]1CC=CC(=O)O1)CC2`, the IC50 is 40000 nM with HT-29, 300 nM with MCF7 and 24000 nM in the series on HEK293. Also, the selectivity ratio in series [2] worked out at 0.6; in [3], 80.
`COc1cc2c(c(OC)c1OC)-c1ccc(OC)c(=O)cc1[C@@H](NC(C)=O)CC2` [COLCHICINE]: the IC50 was found to be 50 nM in the series on HT-29, 5 nM in the series with HEK293 and 306 nM in series [6]. Also, the outcome (in series [15]; in [16]; in [17]; in the series with A549 [18]) was Active.
Take `COc1cc2c(c(OC)c1OC)-c1ccc(OC)c(=O)cc1[C@@H](NC(=O)CCCCCCCCCCC(=O)OCCCCC[C@@H]1CC=CC(=O)O1)CC2`: the IC50 with HT-29 was 18000 nM; in the series on MCF7 it was 330 nM; in the series on HEK293 it was 1400 nM; in the series on A2780, 240 nM; in series [6], 26500 nM. The values for the selectivity ratio in series [2] and in [3] were under 0.1 and 4.2, respectively. Besides, the result in [19], in [11], in series [12], in [13] and in series [14] was Active. Further, the Activity is over 80% in the series with A549 [5]; 6.3 µM on Tubulin (Homo sapiens) [1]; 6.9 µM on Tubulin (Homo sapiens) [8]; 2 µM on Tubulin (Homo sapiens) [9]; 5.7 µM at Tubulin (Homo sapiens) [10]. In addition, the “Ratio IC50” value in series [7] is on record as 110.
